Measurements as given in ChEMBL document CHEMBL3745596, “Chlorophenoxy aminoalkyl derivatives as histamine H(3)R ligands and antiseizure agents” (Bioorg Med Chem, 2016).
Activity calls are given as the source filed them.

Legend:
Mus musculus [1] = test: Neurotoxicity in CF1 albino mouse assessed as unable to grasp rotarod, sedated and myoclonic jerks at 100 mg/kg, ip after 0.5 hrs by rotarod test; assay type: toxicity, organism-based; details: in vivo
Method in brief: (§1)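 Rotarod neurotoxicity in male CF-1 mice dosed ip as 0.5% methylcellulose suspension: mouse placed on 1 inch knurled rod rotating at 6 rpm; toxicity when the animal falls off three times within 1 min, with other signs noted. Scored as toxic/tested at 0.5 h and 4 h.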

Mus musculus [2] = test: Neurotoxicity in CF1 albino mouse at 3 mg/kg, ip after 0.5 hrs by rotarod test; assay type: toxicity, organism-based; details: in vivo
Method in brief: (§2)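 Rotarod neurotoxicity in male albino CF-1 mice dosed ip with compound suspended in 0.5% methylcellulose. Animal placed on a 1 inch diameter knurled plastic rod rotating at 6 rpm. Neurotoxicity scored when the animal falls off three times within 1 min. Readout is number of animals toxic/number tested at the stated time after dosing. TD50 with 95% confidence interval from the quantitative study.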

Mus musculus [3] = test: Neurotoxicity in CF1 albino mouse at 50 mg/kg, ip after 2 hrs by rotarod test; assay type: toxicity, organism-based; details: in vivo; method in brief: as §2
Rattus norvegicus [4] = test: Anticonvulsant activity in ip dosed Sprague-Dawley rat assessed as protection against subcutaneous pentetrazole-induced seizure after 0.25 hrs; assay type: functional
Mus musculus [5] = test: Neurotoxicity in CF1 albino mouse at 45 mg/kg, ip after 0.25 to 0.5 hrs by rotarod test; assay type: toxicity, organism-based; details: in vivo; method in brief: as §2
Rattus norvegicus [6] = test: Anticonvulsant activity in Sprague-Dawley rat assessed as protection against pilocarpine-induced convulsive status epilepticus at 65 mg/kg, ip; assay type: functional, organism-based
Method in brief: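 Male Sprague Dawley rats (150–180 g) dosed ip, pilocarpine 50 mg/kg ip given; compound dosed immediately at first behavioral Stage 3 seizure or 30 min later. Number protected from Racine Stage 3 or greater seizures recorded.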

Mus musculus [7] = test: Anticonvulsant activity in CF1 albino mouse assessed as protection against 6 Hz-psychomotor-induced seizure at 50 mg/kg, ip after 0.25 hrs; assay type: functional, organism-based
Method in brief: (§3)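 Male CF-1 mice, ip suspension in 0.5% methylcellulose. Corneal stimulation 0.2 ms monopolar rectangular pulses at 6 Hz, 32 mA for 3 s via constant-current device; mice without minimal clonic phase seizure counted protected. Groups of four; read at 0.25, 0.5, 1, 2, 4 h; result as protected/tested.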

Mus musculus [8] = test: Neurotoxicity in CF1 albino mouse at 30 mg/kg, ip after 0.5 hrs by rotarod test; assay type: toxicity, organism-based; details: in vivo; method in brief: as §2
Rattus norvegicus [9] = test: Neurotoxicity in Sprague-Dawley rat at 30 mg/kg, ip after 1 hr by rotarod test; assay type: toxicity, organism-based; details: in vivo
Method in brief: (§4)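 Male Sprague–Dawley rats given compound ip as a suspension in 0.5% methylcellulose, groups of four. Rotarod: 1 inch knurled rod at 6 rpm; three falls within 1 min counts as neurotoxic. Scored as number toxic/number tested at pretreatment times between 0.25 and 4 h, or at the stated time.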

Mus musculus [10] = test: Anticonvulsant activity in CF1 albino mouse assessed as protection against subcutaneous pentetrazole-induced seizure at 30 mg/kg, ip after 4 hrs; assay type: functional, organism-based
Method in brief: (§5)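 Male CF-1 mice, ip in 0.5% methylcellulose; pentetrazole at CD97 (85 mg/kg) injected subcutaneously in a loose fold of neck skin. Observed 30 min; absence of even a threshold seizure (single clonic spasm lasting at least 5 s) counted as protection. Scored protected/tested, or ED50.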

Rattus norvegicus [11] = test: Neurotoxicity in Sprague-Dawley rat at 30 mg/kg, ip after 0.5 hrs by rotarod test; assay type: toxicity, organism-based; details: in vivo; method in brief: as §4
Rattus norvegicus [12] = test: Neurotoxicity in Sprague-Dawley rat at 30 mg/kg, ip after 4 hrs by rotarod test; assay type: toxicity, organism-based; details: in vivo; method in brief: as §4
Rattus norvegicus [13] = test: Anticonvulsant activity in Sprague-Dawley rat assessed as protection against maximal electroshock-induced seizure at 30 mg/kg, ip after 4 hrs; assay type: functional, organism-based
Rattus norvegicus [14] = test: Neurotoxicity in Sprague-Dawley rat at 30 mg/kg, ip after 0.25 hrs by rotarod test; assay type: toxicity, organism-based; details: in vivo; method in brief: as §4
Rattus norvegicus [15] = test: Anticonvulsant activity in Sprague-Dawley rat assessed as protection against maximal electroshock-induced seizure at 30 mg/kg, po; assay type: functional
Mus musculus [16] = test: Neurotoxicity in CF1 albino mouse at 50 mg/kg, ip after 4 hrs by rotarod test; assay type: toxicity, organism-based; details: in vivo; method in brief: as §2
Mus musculus [17] = test: Neurotoxicity in ip dosed CF1 albino mouse after 0.25 hrs by rotarod test; assay type: toxicity, organism-based; details: in vivo
Method in brief: as §2, with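 “dosing.” for “dosing. TD50 with 95% confidence interval from the quantitative study.”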

Mus musculus [18] = test: Neurotoxicity in CF1 albino mouse at 50 mg/kg, ip after 0.5 hrs by rotarod test; assay type: toxicity, organism-based; details: in vivo; method in brief: as §2
Mus musculus [19] = test: Anticonvulsant activity in CF1 albino mouse assessed as protection against maximal electroshock-induced seizure at 30 mg/kg, ip after 4 hrs; assay type: functional, organism-based
Method in brief: (§6)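 Male CF-1 mice dosed ip as suspension in 0.5% methylcellulose. Corneal electrodes deliver 60 Hz alternating current, 50 mA for […], after a drop of 0.5% tetracaine HCl in 0.9% NaCl per eye. Protection means abolition of hindlimb tonic extension; scored as protected/tested, or ED50 with 95% confidence interval.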

[20] = Neuroprotective activity in hippocampal slice (unknown origin) assessed as protection against NMDA-induced cell death using propidium iodide staining; assay type: functional; details: Hippocampus
Method in brief: (§7)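 Organotypic hippocampal slice cultures exposed to NMDA or kainic acid alone or with compound; propidium iodide in all wells; PI fluorescence intensity of slices, proportional to cell death, compared with excitotoxin-only slices; qualitative.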

Mus musculus [21] = test: Neurotoxicity in CF1 albino mouse at 30 mg/kg, ip after 4 hrs by rotarod test; assay type: toxicity, organism-based; details: in vivo; method in brief: as §2
Mus musculus [22] = test: Anticonvulsant activity in CF1 albino mouse assessed as protection against maximal electroshock-induced seizure at 30 mg/kg, ip after 0.5 hrs; assay type: functional, organism-based; method in brief: as §6
Mus musculus [23] = test: Neurotoxicity in CF1 albino mouse at 10 mg/kg, ip after 0.5 hrs by rotarod test; assay type: toxicity, organism-based; details: in vivo; method in brief: as §1
Rattus norvegicus [24] = test: Anticonvulsant activity in ip dosed Sprague-Dawley rat assessed as protection against maximal electroshock-induced seizure after 0.25 hrs; assay type: functional
Mus musculus [25] = test: Anticonvulsant activity in CF1 albino mouse assessed as protection against 6 Hz-psychomotor-induced seizure at 50 mg/kg, ip after 1 hr; assay type: functional, organism-based; method in brief: as §3
Mus musculus [26] = test: Neurotoxicity in CF1 albino mouse at 50 mg/kg, ip after 0.25 hrs by rotarod test; assay type: toxicity, organism-based; details: in vivo; method in brief: as §2
Mus musculus [27] = test: Anticonvulsant activity in CF1 albino mouse assessed as protection against subcutaneous pentetrazole-induced seizure at 30 mg/kg, ip after 0.5 hrs; assay type: functional, organism-based; method in brief: as §5
Mus musculus [28] = test: Neurotoxicity in CF1 albino mouse assessed as death at 300 mg/kg, ip after 0.5 hrs by rotarod test; assay type: toxicity, organism-based; details: in vivo
Method in brief: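 Male albino CF-1 mice dosed ip with compound suspended in 0.5% methylcellulose, then placed on a 1-inch knurled plastic rod turning at 6 rpm. A fall three times within 1 min counted as neurotoxicity. Observations were made at 0.5 h and 4 h after dosing. Result given as animals showing toxicity per animals tested, with the kind of toxicity recorded.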

Mus musculus [29] = test: Anticonvulsant activity in CF1 albino mouse assessed as protection against maximal electroshock-induced seizure at 100 mg/kg, ip after 0.5 hrs; assay type: functional, organism-based; method in brief: as §6
Rattus norvegicus [30] = test: Protective index, ratio of TD50 for ip dosed Sprague-Dawley rat to ED50 for ip dosed Sprague-Dawley rat assessed as protection against maximal electroshock-induced seizure after 0.5 hrs; assay type: functional
Method in brief: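 PI = TD50/ED50. Male CF-1 mice or male Sprague–Dawley rats given compound ip as 0.5% methylcellulose suspension. MES: 60 Hz corneal current, 50 mA mice or 150 mA rats, for […] after tetracaine eye drops; protection is abolition of hindlimb tonic extension.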

Mus musculus [31] = test: Neurotoxicity in CF1 albino mouse at 100 mg/kg, ip after 4 hrs by rotarod test; assay type: toxicity, organism-based; details: in vivo; method in brief: as §2
Histamine H3 receptor = Histamine H3 receptor (Homo sapiens, UniProt Q9Y5N1); test: Displacement of [3H]-Nalpha-methylhistamine from human recombinant histamine H3 receptor expressed in HEK293 cells after 90 mins; assay type: cell-based
Mus musculus [32] = test: Anticonvulsant activity in CF1 albino mouse assessed as protection against 6 Hz-psychomotor-induced seizure at 50 mg/kg, ip after 2 hrs; assay type: functional, organism-based; method in brief: as §3
Mus musculus [33] = test: Anticonvulsant activity in CF1 albino mouse assessed as protection against 6 Hz-psychomotor-induced seizure at 50 mg/kg, ip after 4 hrs; assay type: functional, organism-based; method in brief: as §3
Mus musculus [34] = test: Anticonvulsant activity in CF1 albino mouse assessed as protection against maximal electroshock-induced seizure at 3 mg/kg, ip after 0.5 hrs; assay type: functional, organism-based; method in brief: as §6
Mus musculus [35] = test: Anticonvulsant activity in CF1 albino mouse assessed as protection against maximal electroshock-induced seizure at 10 mg/kg, ip after 0.5 hrs; assay type: functional, organism-based; method in brief: as §6
Mus musculus [36] = test: Neurotoxicity in CF1 albino mouse at 50 mg/kg, ip after 1 hr by rotarod test; assay type: toxicity, organism-based; details: in vivo; method in brief: as §2
Rattus norvegicus [37] = test: Neurotoxicity in Sprague-Dawley rat at 30 mg/kg, ip after 2 hrs by rotarod test; assay type: toxicity, organism-based; details: in vivo; method in brief: as §4
[38] = Neuroprotective activity in hippocampal slice (unknown origin) assessed as protection against kainic acid-induced cell death using propidium iodide staining; assay type: functional; details: Hippocampus; method in brief: as §7
Mus musculus [39] = test: Neurotoxicity in CF1 albino mouse at 300 mg/kg, ip after 4 hrs by rotarod test; assay type: toxicity, organism-based; details: in vivo; method in brief: as §2
Mus musculus [40] = test: Anticonvulsant activity in CF1 albino mouse temporal lobe epilepsy model at 30 mg/kg, ip; assay type: functional, organism-based
Method in brief: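 Adult male CF1 mice corneal-kindled to 5 consecutive secondarily generalized seizures (Racine stage 4 or 5). Four fully kindled mice dosed ip and tested 0.5 h later; seizure score below 3 counted protected.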

Histamine H3 receptor, sequence (Q9Y5N1 whole entry): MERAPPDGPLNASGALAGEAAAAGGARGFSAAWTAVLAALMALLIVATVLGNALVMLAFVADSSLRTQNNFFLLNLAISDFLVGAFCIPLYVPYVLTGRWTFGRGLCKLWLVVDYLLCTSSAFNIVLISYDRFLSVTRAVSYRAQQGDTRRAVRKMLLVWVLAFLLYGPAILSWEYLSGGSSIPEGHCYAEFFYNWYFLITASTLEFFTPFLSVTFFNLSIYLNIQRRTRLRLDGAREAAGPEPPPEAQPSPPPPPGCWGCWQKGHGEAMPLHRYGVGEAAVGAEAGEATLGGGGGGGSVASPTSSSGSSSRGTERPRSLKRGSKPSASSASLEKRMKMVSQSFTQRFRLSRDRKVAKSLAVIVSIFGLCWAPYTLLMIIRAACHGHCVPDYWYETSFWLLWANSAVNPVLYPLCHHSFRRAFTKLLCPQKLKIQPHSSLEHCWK

Clc1ccc(OCCCCCCN2CCCCCC2)cc1.O=C(O)C(=O)O
Activity (Mus musculus [1]): Toxic | Activity (Mus musculus [2]): Non-toxic | Activity (Mus musculus [3]): Non-toxic | ED50 (Rattus norvegicus [4]): > 47 mg/kg | Activity (Mus musculus [5]): Toxic | Activity (Rattus norvegicus [6]): Active | Activity (Mus musculus [7]): inactive | Activity (Mus musculus [8]): Non-toxic | Activity (Rattus norvegicus [9]): Non-toxic | Activity (Mus musculus [10]): inactive | Activity (Rattus norvegicus [11]): Non-toxic | Activity (Rattus norvegicus [12]): Non-toxic | Activity (Rattus norvegicus [13]): inactive | Activity (Rattus norvegicus [14]): Non-toxic | Activity (Rattus norvegicus [15]): 25% | Activity (Mus musculus [16]): Non-toxic | TD50 (median neurotoxic dose) (Mus musculus [17]): 36.2 mg/kg | Activity (Mus musculus [18]): Non-toxic | Activity (Mus musculus [19]): inactive | Activity [20]: inactive | Activity (Mus musculus [21]): Non-toxic | Activity (Mus musculus [22]): Active | Activity (Mus musculus [23]): Non-toxic | ED50 (Rattus norvegicus [24]): 14 mg/kg | Activity (Mus musculus [25]): inactive | Activity (Mus musculus [26]): Non-toxic | Activity (Mus musculus [27]): inactive | Activity (Mus musculus [28]): Toxic | Activity (Mus musculus [29]): Active | Ratio TD50/ED50 (Rattus norvegicus [30]): 3.2 | Activity (Mus musculus [31]): Non-toxic | Ki (Histamine H3 receptor): 237 nM | Activity (Mus musculus [32]): inactive | Activity (Mus musculus [33]): inactive | Activity (Mus musculus [34]): inactive | Activity (Mus musculus [35]): inactive | Activity (Mus musculus [36]): Non-toxic | Activity (Rattus norvegicus [37]): Non-toxic | Activity [38]: inactive | Activity (Mus musculus [39]): Non-toxic | Activity (Mus musculus [40]): inactive
